In ChEMBL document CHEMBL1811760, “Structure-activity relationships of C-17-substituted estratriene-3-O-sulfamates as anticancer agents” (J Med Chem, 2011):
The source made the active and inactive calls. No cut-off for these calls is given here.

Assays:
DU-145 = assay: Antiproliferative activity against human DU145 cells after 96 hrs by WST1 assay; assay type: functional; settings: DU-145, 96 h
Procedure, shortened: (§1)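 Cells were grown in RPMI-1640 with 10% FBS at 37 °C in 5% CO2, then seeded at 5000 cells/well. They were exposed to compound at 10^-9–10^-4 M or vehicle for 96 h. Live cells were read by WST-1 and expressed as percent of mean control, from which GI50 was calculated. Runs were done in triplicate.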

MDA-MB-231 = assay: Antiproliferative activity against estrogen-negative human MDA-MB-231 cells after 96 hrs by WST1 assay; assay type: functional; settings: MDA-MB-231, 96 h; procedure, shortened: as §1
HOP-62 = assay: Growth inhibition of human HOP62 cells; assay type: functional
HCT-116 = assay: Growth inhibition of human HCT116 cells; assay type: functional
SF-539 = assay: Growth inhibition of human SF539 cells; assay type: functional
OVCAR-3 = assay: Growth inhibition of human OVCAR3 cells; assay type: functional
SN12C = assay: Growth inhibition of human SN12C cells; assay type: functional
[1] = Growth inhibition of human NCI60 cells; assay type: functional
MCF7 = assay: Antiproliferative activity against estrogen-positive human MCF7 cells; assay type: functional
UACC-62 = assay: Growth inhibition of human UACC62 cells; assay type: functional
[2] = Toxicity in ip dosed athymic nude mouse administered as single dose; assay type: organism-based; settings: in vivo
Procedure, shortened: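 Preliminary toxicology run at the NCI in female athymic nude mice. Each mouse received a single ip dose, at doses up to 400 mg/kg. The compound was formulated in 10% DMSO in saline/Tween 80.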

Mus musculus [3] = assay: Antiangiogenic activity in Matrigel plug implanted C57BL/6J mouse assessed as inhibition of bFGF-induced angiogenesis at 10 mg/kg, po administered 24 hrs after implantation for 4 days measured by FITC-conjugated dextran staining based fluorimetry; assay type: functional, organism-based; parameters: dose 10 mg/kg
Procedure, shortened: (§2)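 Female C57BL/6J mice (6–8 weeks) were injected subcutaneously in the flanks with 0.5 mL ice-cold Matrigel plus 500 ng bFGF. Oral dosing in vehicle (10% THF, 90% PG) ran daily for 4 days, starting 24 h after Matrigel. Groups had five mice. FITC-dextran (0.1 mL of 0.25 mg/mL) was given iv and mice killed 20 min later. Plugs were digested in Dispase 16 h at 37 °C, and supernatant fluorescence read at ex 480/em 520 nm against a FITC-dextran standard curve.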

Mus musculus [4] = assay: Antiangiogenic activity in Matrigel plug implanted C57BL/6J mouse assessed as inhibition of bFGF-induced angiogenesis at 20 mg/kg, po administered 24 hrs after implantation for 4 days measured by FITC-conjugated dextran staining based fluorimetry; assay type: functional, organism-based; parameters: dose 20 mg/kg; procedure, shortened: as §2

Compound	GI50 (DU-145) [nM]	GI50 (MDA-MB-231) [nM]	GI50 (HOP-62) [nM]	GI50 (HCT-116) [nM]	GI50 (SF-539) [nM]	GI50 (OVCAR-3) [nM]	GI50 (SN12C) [nM]	GI50 [1] [nM]	GI50 (MCF7) [nM]	GI50 (UACC-62) [nM]	other results
CCc1cc2c(cc1OS(N)(=O)=O)CC[C@@H]1[C@@H]2CC[C@]2(C)[C@@H](COC)CC[C@@H]12	330	530	45	22	< 10	< 10	72	42	–	–	–
CCc1cc2c(cc1O)CC[C@@H]1[C@@H]2CC[C@]2(C)[C@@H](CCO)CC[C@@H]12	–	–	–	–	–	–	–	–	2520	–	–
CCOC(=O)C[C@H]1CC[C@H]2[C@@H]3CCc4cc(O)c(CC)cc4[C@H]3CC[C@]12C	–	–	–	–	–	–	–	–	26400	–	–
CCc1cc2c(cc1O)CC[C@@H]1[C@@H]2CC[C@]2(C)/C(=C\CO)CC[C@@H]12	–	–	–	–	–	–	–	–	670	–	–
CCc1cc2c(cc1O)CC[C@@H]1[C@@H]2CC[C@]2(C)/C(=C/CO)CC[C@@H]12	–	–	–	–	–	–	–	–	770	–	–
CCc1cc2c(cc1O)CC[C@@H]1[C@@H]2CC[C@]2(C)[C@@H](CC(C)=O)CC[C@@H]12	18900	–	–	–	–	–	–	–	5790	–	–
CCc1cc2c(cc1OS(N)(=O)=O)CC[C@@H]1[C@@H]2CC[C@]2(C)[C@@H](CCOS(N)(=O)=O)CC[C@@H]12	–	–	–	–	–	–	–	–	5640	–	–
CCc1cc2c(cc1O)CC[C@@H]1[C@@H]2CC[C@]2(C)[C@@H](CCOC)CC[C@@H]12	–	–	–	–	–	–	–	–	24800	–	–
CCc1cc2c(cc1OS(N)(=O)=O)CC[C@@H]1[C@@H]2CC[C@]2(C)[C@@H](CO)CC[C@@H]12	100	110	< 10	< 10	< 10	< 10	< 10	18	–	< 10	MTD [2]: 400 mg/kg
CCc1cc2c(cc1OS(N)(=O)=O)CC[C@@H]1[C@@H]2CC[C@]2(C)[C@@H](CCF)CC[C@@H]12	780	–	3720	3390	5250	22900	7590	6310	–	3890	–
CCc1cc2c(cc1O)CC[C@@H]1[C@@H]2CC[C@]2(C)[C@@H](COC)CC[C@@H]12	25300	9200	–	–	–	–	–	–	–	–	–
CCOC(=O)/C=C1\CC[C@H]2[C@@H]3CCc4cc(O)c(CC)cc4[C@H]3CC[C@]12C	–	–	–	–	–	–	–	–	30600	–	–
CCc1cc2c(cc1O)CC[C@@H]1[C@@H]2CC[C@]2(C)[C@@H](CO)CC[C@@H]12	10100	6300	–	–	–	–	–	–	–	–	–
CCOC(=O)/C=C1\CC[C@H]2[C@@H]3CCc4cc(OS(N)(=O)=O)c(CC)cc4[C@H]3CC[C@]12C	–	–	–	–	–	–	–	–	1850	–	–
COc1cc2c(cc1OS(N)(=O)=O)CC[C@@H]1[C@@H]2CC[C@]2(C)[C@@H](CC(C)=O)CC[C@@H]12	89	68	< 10	< 10	< 10	< 10	< 10	21	< 5	< 10	Activity (Mus musculus [3]): Active; Activity (Mus musculus [4]): Active
CCc1cc2c(cc1OS(N)(=O)=O)CC[C@@H]1[C@@H]2CC[C@]2(C)[C@@H](CCO)CC[C@@H]12	–	–	250	270	350	11500	2450	1730	< 500	2890	–
CCc1cc2c(cc1OS(N)(=O)=O)CC[C@@H]1[C@@H]2CC[C@]2(C)[C@@H](C(C)=O)CC[C@@H]12	62	19	< 10	< 10	< 10	< 10	< 10	15	26	< 10	Activity (Mus musculus [3]): Active; Activity (Mus musculus [4]): Active
CCc1cc2c(cc1O)CC[C@@H]1[C@@H]2CC[C@]2(C)[C@@H](CC#N)CC[C@@H]12	–	–	–	–	–	–	–	–	> 100000	–	–

Compound	GI50 (DU-145) [nM]	GI50 (MDA-MB-231) [nM]	GI50 (HOP-62) [nM]	GI50 (HCT-116) [nM]	GI50 (SF-539) [nM]	GI50 (OVCAR-3) [nM]	GI50 (SN12C) [nM]	GI50 [1] [nM]	GI50 (MCF7) [nM]	GI50 (UACC-62) [nM]	other results
COc1cc2c(cc1O)CC[C@@H]1[C@@H]2CC[C@]2(C)[C@@H](CC(C)=O)CC[C@@H]12	2400	–	–	–	–	–	–	–	–	–	–
CCc1cc2c(cc1O)CC[C@@H]1[C@@H]2CC[C@]2(C)[C@@H](CC(F)F)CC[C@@H]12	60000	–	–	–	–	–	–	–	–	–	–
COc1cc2c(cc1OS(N)(=O)=O)CC[C@@H]1[C@@H]2CC[C@]2(C)[C@@H](C(C)=O)CC[C@@H]12	46	48	–	–	–	–	–	–	–	–	–
CCc1cc2c(cc1OS(N)(=O)=O)CC[C@@H]1[C@@H]2CC[C@]2(C)[C@@H](OS(N)(=O)=O)CC[C@@H]12	–	–	< 10	–	< 10	< 10	28	18	–	< 10	–
CCc1cc2c(cc1OS(N)(=O)=O)CC[C@@H]1[C@@H]2CC[C@]2(C)[C@@H](CC(F)F)CC[C@@H]12	1810	–	3890	2820	1950	3470	5370	3090	–	4900	–
COc1cc2c(cc1OS(N)(=O)=O)CC[C@@H]1[C@@H]2CC[C@]2(C)[C@@H](C/C(C)=N\O)CC[C@@H]12	2090	2350	–	–	–	–	–	–	–	–	–
CCc1cc2c(cc1OS(N)(=O)=O)CC[C@@H]1[C@@H]2CC[C@]2(C)[C@@H](COS(N)(=O)=O)CC[C@@H]12	290	430	61	38	56	19	309	85	–	22	–
COc1cc2c(cc1O)CC[C@@H]1[C@@H]2CC[C@]2(C)[C@@H](C(C)=O)CC[C@@H]12	300	390	–	–	–	–	–	–	–	–	–
CCc1cc2c(cc1O)CC[C@@H]1[C@@H]2CC[C@]2(C)/C(=C/COC)CC[C@@H]12	–	–	–	–	–	–	–	–	> 10000	–	–
CCOC(=O)C[C@H]1CC[C@H]2[C@@H]3CCc4cc(OS(N)(=O)=O)c(CC)cc4[C@H]3CC[C@]12C	–	–	590	350	220	220	630	520	4190	450	–
CCc1cc2c(cc1O)CC[C@@H]1[C@@H]2CC[C@]2(C)[C@@H](C(C)=O)CC[C@@H]12	2000	–	–	–	–	–	–	–	–	–	–
CCc1cc2c(cc1OS(N)(=O)=O)CC[C@@H]1[C@@H]2CC[C@]2(C)/C(=C/CO)CC[C@@H]12	–	–	420	270	220	230	580	490	10000	470	–
COc1cc2c(cc1OS(N)(=O)=O)CC[C@@H]1[C@@H]2CC[C@]2(C)[C@@H](CC(C)O)CC[C@@H]12 (some centres undefined)	140	140	48	25	23	< 10	52	28	–	< 10	–
CCc1cc2c(cc1O)CC[C@@H]1[C@@H]2CC[C@]2(C)[C@@H](CCF)CC[C@@H]12	3400	–	–	–	–	–	–	–	–	–	–
CCOC(=O)/C=C1/CC[C@H]2[C@@H]3CCc4cc(O)c(CC)cc4[C@H]3CC[C@]12C	–	–	–	–	–	–	–	–	31100	–	–
CCc1cc2c(cc1OS(N)(=O)=O)CC[C@@H]1[C@@H]2CC[C@]2(C)[C@@H](CC(C)=O)CC[C@@H]12	160	180	–	–	–	–	–	–	320	–	–
CCc1cc2c(cc1OS(N)(=O)=O)CC[C@@H]1[C@@H]2CC[C@]2(C)[C@@H](CCOC)CC[C@@H]12	3400	–	4900	2700	5010	4070	4680	4570	–	2340	–
